The text below walks through data of ChEMBL document CHEMBL1148969, “Lanostanoid triterpenes from Laetiporus sulphureus and apoptosis induction on HL-60 human myeloid leukemia cells” (J Nat Prod, 2004).

In assay [1] the test system is HL-60. Kind of assay: Cytotoxicity against human HL60 cells after 96 hrs by MTT assay. Particulars: for IC50: HL-60, 96 h. The assay is classed as functional, cell-based. The method, boiled down: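 HL-60 promyelocytic leukemia cells; growth inhibition read by MTT; IC50 determined graphically for each experiment by curve fitting. Mean ± SEM of two independent experiments with three determinations each; ursolic acid as positive control.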
Background: Tetrazolium dyes change colour on reduction, which living cells bring about.

The test system of assay [2] is HL-60. Kind of assay: Induction apoptosis in human HL60 cells assessed as appearance of apoptotic bodies at 10 uM after 8 hrs by fluorescence microscopy. The assay is classed as functional, cell-based. The method, boiled down:
(§1)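 HL-60 cells cultured with or without 10 µM compound for 8 h, stained with Hoechst 33258; nuclei examined by fluorescence microscopy for chromatin condensation, shrinkage and apoptotic bodies.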

Assay [3] relates to HL-60. Kind of assay: Induction apoptosis in human HL60 cells assessed as […] DNA fragmentation at 30 uM after 16 hrs by electrophoresis. The assay is classed as functional, cell-based. Summed up: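 Cells treated 16 h at 30 µM; total cellular DNA extracted, run on 2% agarose gel, ethidium bromide stained and internucleosomal ladder viewed under UV; etoposide 3 µM positive control.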

Assay [4] has as its system HL-60. Kind of assay: Induction apoptosis in human HL60 cells assessed as cytochrome c release from mitochondria at 10 uM after 6 hrs by Western blot analysis. The assay is classed as functional, cell-based. Summed up: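 Cells treated 6 h at 10 µM; cytosolic fraction isolated and immunoblotted with monoclonal anti-cytochrome c (band near 15 kDa); β-actin loading control.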

The subject of assay [5] is HL-60. Briefly: Induction apoptosis in human HL60 cells assessed as caspase 3 activity after 6 hrs. Type of assay: functional, cell-based. Summed up:
(§2)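 HL-60 cells given 10 µM for 6 h; lysates with equal protein incubated with colorimetric substrate DEVD-pNA, absorbance at 405 nm. Expressed as fold increase over untreated control; representative experiment in duplicate; etoposide 10 µM positive control.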

The test system of assay [6] is HL-60. Briefly: Induction apoptosis in human HL60 cells assessed as condensation of chromatin at 10 uM after 8 hrs by fluorescence microscopy. The assay is classed as functional, cell-based. The method, boiled down:
as §1

In assay [7] the test system is HL-60. Kind of assay: Induction apoptosis in human HL60 cells assessed as caspase 3 activity at 10 uM after 6 hrs relative to control. The assay is classed as functional. The method, boiled down: as §2
The subject of assay [8] is HL-60. Briefly: Induction apoptosis in human HL60 cells assessed as PARP1 cleavage at 10 uM after 6 hrs by SDS-PAGE. The assay is classed as functional, cell-based. The method, boiled down: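 After 6 h at 10 µM, equal protein from whole-cell lysates run on SDS-PAGE, blotted and probed with anti-PARP-1 monoclonal antibody detecting native 116 kDa and cleaved 85 kDa forms; etoposide positive control.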

Assay [9] deals with HL-60. Briefly: Induction apoptosis in human HL60 cells assessed as appearance of apoptotic nuclei at 30 uM after 8 hrs by fluorescence microscopy. Type of assay: functional, cell-based. Summed up: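 Cells exposed to 30 µM for 8 h, then Hoechst 33258 (bisbenzimide) stained; apoptotic nuclei counted by fluorescence microscopy. Mean ± standard error of one experiment in triplicate, repeated once separately; etoposide as positive control.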

Calls of active or inactive are those of the source. The calls are words filed in the database; no cut-off is given here.

In general, IC50 refers to the concentration needed to halve the response being measured.

For `CC(C)=CCC[C@@H](C(=O)O)[C@H]1C[C@H](O)[C@@]2(C)C3=C(CC[C@]12C)[C@@]1(C)CC[C@H](O)C(C)(C)[C@@H]1CC3`, in [1], the Activity entry was “Dose-dependent effect” and the IC50 is 12 µM.

For `C=C(CC[C@@H](C(=O)O)[C@H]1C[C@H](O)[C@@]2(C)C3=C(CC[C@]12C)[C@@]1(C)CCC(=O)C(C)(C)[C@@H]1CC3)C(C)C`, in assay [1], the Activity result was “Dose-dependent effect” and half-maximal inhibition (IC50) required 407 µM.

Turning to `C=C(CC[C@@H](C(=O)O)[C@H]1C[C@H](OC(C)=O)[C@@]2(C)C3=C(CC[C@]12C)[C@@]1(C)CCC(=O)C(C)(C)[C@@H]1CC3)C(C)C`, the outcome in assay [2], in [3], in [4] and in assay [6] was Active. For the same compound, the Activity entry in assay [1] and in [5] was “Dose-dependent effect” each time. This compound displayed an IC50 in [1] of 25 µM.

As for `C=C(CC[C@@H](C(=O)O)[C@H]1CC[C@@]2(C)C3=C(CC[C@]12C)[C@@]1(C)CC[C@H](OC(C)=O)C(C)(C)[C@@H]1CC3)C(C)C` [ACETYL EBURICOIC ACID], the result in assay [2], in [3], in [4], in [8], in [9] and in assay [6] was Active. In addition, the “fold change (FC)” value in assay [7] was 7. Further, the Activity entry in [1] and in assay [5] was “Dose-dependent effect” each time. In addition, in [1], the IC50 came out at 15 µM.

In the case of `CC(=O)O[C@H]1CC[C@]2(C)C3=C(CC[C@H]2C1(C)C)[C@]1(C)CC[C@H]([C@@H](CCC=C(C)C)C(=O)O)[C@@]1(C)CC3` [ACETYL TRAMETENOLIC ACID], the result in assay [2], in [3], in assay [9] and in assay [6] was Active. The Activity result in [1] and in assay [5] was “Dose-dependent effect” throughout. Further, the IC50 in assay [1] turned out to be 31 µM.

With `C=C(CC[C@@H](C(=O)O)[C@H]1CC[C@@]2(C)C3=C(CC[C@]12C)[C@@]1(C)CC[C@H](O)C(C)(C)[C@@H]1CC3)C(C)C` [EBURICOIC ACID], the outcome in assay [2], in assay [3] and in assay [6] was Active. The Activity result in assay [1] and in assay [5] was “Dose-dependent effect” in each case. In assay [1], this compound had an IC50 of 25 µM.

Take `C=C(CC[C@@H](C(=O)O)[C@H]1C[C@H](O)[C@@]2(C)C3=C(CC[C@]12C)[C@@]1(C)CC[C@H](O)C(C)(C)[C@@H]1CC3)C(C)C` [SULFURENIC ACID]: in assay [1], the Activity entry was “Dose-dependent effect” and the IC50 stood at 14 µM.

Regarding `C[C@H]1[C@H](C)CC[C@]2(C(=O)O)CC[C@]3(C)C(=CC[C@@H]4[C@@]5(C)CC[C@H](O)C(C)(C)[C@@H]5CC[C@]43C)[C@H]12` [URSOLIC ACID], in assay [1], the Activity entry was “Dose-dependent effect” and it took 21 µM to reach half-maximal inhibition (IC50).
